Measured values published in publication PMC8520054 (Asian Journal of Pharmaceutical Sciences, 2021).

What was measured:
[1] = system: adjuvant-induced arthritis (AIA) rat model; assay: In vivo therapeutic efficacy in adjuvant-induced arthritis; set-up: species or system SD rats; conditions: AIA rats, i.v. 0.75 mg/kg peptide every day for one week, n = 7, vs PBS
Procedure, shortened: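 Adjuvant arthritis was induced in male SD rats by s.c. CFA into the paws on Day 1 and was largely established by Day 10. Groups of n = 7, plus healthy controls, received daily i.v. PBS, free peptide or nanoparticles (0.75 mg/kg peptide) for one week. Body weight, paw thickness and joint score were recorded daily. Each paw was graded 0–4 for erythema/swelling, giving a maximum of 16 per rat. Values are mean ± SD; groups were compared by Student's t-test.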

ankle joints of AIA rats = assay: Joint histology; assay type: in vivo, SD rats; conditions: i.v. 0.75 mg/kg peptide every day for one week
Procedure, shortened: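 CFA-induced arthritic SD rats received daily i.v. PBS, free peptide or nanoparticles (0.75 mg/kg peptide) for one week; healthy rats served as controls. Rats were sacrificed after 14 d. Ankle joints were fixed in 4% paraformaldehyde for 3 d, decalcified in 15% EDTA-2Na and sectioned. Sections were stained with HE, or immunostained with IL-17A and MPO antibodies plus secondary antibodies. n = 7.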

[2] = system: TNF-α, IL-1β, IL-6, IL-17A in joint homogenates; assay: Inflammatory cytokines in joint homogenates of AIA rats; assay type: in vivo, SD rats; conditions: ELISA, i.v. 0.75 mg/kg peptide every day for one week, n = 7
Procedure, shortened: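 SD rats made arthritic on Day 1 by 50 µl CFA (10 mg/ml M. tuberculosis) injected s.c. into paws. Arthritic rats (n = 7/group) then dosed i.v. daily for one week with PBS, free peptide or nanoparticle formulation at 0.75 mg/kg peptide; untreated healthy rats as reference. After 14 d, joint tissues cut up and homogenised; TNF-α, IL-1β, IL-6, IL-17A quantified by ELISA; mean ± SD.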

[3] = system: Th17 (CD4+IL-17+) and Treg (CD4+Foxp3+) cells; assay: Flow cytometry of Th17 and Treg cells in draining lymph nodes of AIA rats; assay type: in vivo, SD rats; conditions: Day 24, n = 7
Procedure, shortened: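 Arthritis induced in SD rats on Day 1 by subcutaneous paw injection of 50 µl CFA (10 mg/ml Mycobacterium tuberculosis). Groups (n = 7) given i.v. PBS, free peptide or peptide-loaded nanoparticles (0.75 mg/kg peptide) daily for one week; healthy rats as normal control. On Day 24, popliteal draining lymph nodes sieved (300-mesh) to single cells; CD4+IL-17+ and CD4+Foxp3+ subsets by flow cytometry; mean ± SD.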

[4] = Biocompatibility in AIA rats: blood cell counts and body weight; assay type: in vivo, SD rats; conditions: compared to the normal group, n = 7

Sequence: AMVSEFLKQAWFIENEEQEYVQTVK [Ac2–26]
- paw thickness [1]: limited reduction of the paw thickness
- expression of IL-17A in joint tissues (immunohistochemistry) (ankle joints of AIA rats): clearly visible
- expression of MPO in joint tissues (immunohistochemistry) (ankle joints of AIA rats): slightly attenuate the expression of MPO
- pathological condition of ankle joints (HE staining) (ankle joints of AIA rats; n = 7): extensive inflammation infiltration, tissue damage and cartilage destruction
- expression of IL-1β in joint homogenates [2]: unable to effectively decrease the inflammatory level
- expression of IL-6 in joint homogenates [2]: unable to effectively decrease the inflammatory level
- expression of IL-17A in joint homogenates [2]: unable to effectively decrease the inflammatory level
- expression of TNF-α in joint homogenates [2]: unable to effectively decrease the inflammatory level
- proportion of Treg cells in draining lymph nodes [3]: unable to increase the proportion of Treg
- count of platelets (PLT) [4]: no significant difference
- count of white blood cells (WBC) [4]: no significant difference
